# Test results published in ChEMBL document CHEMBL2010657, “Cytotoxic angucycline class glycosides from the deep sea actinomycete Streptomyces lusitanus SCSIO LR32” (J Nat Prod, 2012).
# Tests used:
# Assay type in all cases: functional, cell-based
# B16 = test: Cytotoxicity against mouse B16 cells after 48 hrs by MTT assay; conditions: B16, 48 h
# Procedure, shortened: (§1)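 Cells grown in RPMI 1640 with 10% FBS at 37 °C, 5% CO2. Seeded at 2 × 10^3 cells/well and allowed 12 h before adding compounds in DMSO at various concentrations. After 48 h exposure, MTT (1 mg/mL in PBS) added for 4 h at 37 °C. Formazan dissolved in DMSO and read at A550. Viability taken as treated/untreated A550 × 100. IC50 reported. 5-FU and doxorubicin served as positive controls.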
# HepG2 = test: Cytotoxicity against human HepG2 cells after 48 hrs by MTT assay; conditions: HepG2, 48 h; procedure, shortened: as §1
# SW1990 = test: Cytotoxicity against human SW1990 cells after 48 hrs by MTT assay; conditions: SW1990, 48 h; procedure, shortened: as §1
# HeLa = test: Cytotoxicity against human HeLa cells after 48 hrs by MTT assay; procedure, shortened: as §1
# NCI-H460 = test: Cytotoxicity against human NCI-H460 cells after 48 hrs by MTT assay; conditions: NCI-H460, 48 h; procedure, shortened: as §1
# MCF7 = test: Cytotoxicity against human MCF7 cells after 48 hrs by MTT assay; conditions: MCF7, 48 h; procedure, shortened: as §1
structure (smiles),measurement,setting,value
COc1cccc2c1C(=O)c1c(O)c3c(c(O)c1C2=O)C[C@@](O)(C(=O)CO)C[C@@H]3O[C@H]1C[C@H](N)[C@H](O)[C@H](C)O1 [DOXORUBICIN],IC50,B16,1.7 µM
same,IC50,HepG2,7.1 µM
same,IC50,SW1990,> 100 µM
same,IC50,HeLa,5.3 µM
same,IC50,NCI-H460,11 µM
same,IC50,MCF7,6.9 µM
O=c1[nH]cc(F)c(=O)[nH]1 [FLUOROURACIL],IC50,B16,33 µM
same,IC50,HepG2,34 µM
same,IC50,SW1990,45 µM
same,IC50,HeLa,43 µM
same,IC50,NCI-H460,29 µM
same,IC50,MCF7,35 µM
C[C@@H]1O[C@@H](O[C@H]2CC[C@H](O[C@H]3[C@H](O)C[C@H](c4ccc5c(c4O)C(=O)c4ccc(C[C@](C)(CC(=O)O)O[C@H]6CC[C@H](O[C@H]7CCC(=O)[C@H](C)O7)[C@H](C)O6)c(O)c4C5=O)O[C@@H]3C)O[C@H]2C)CCC1=O [GRINCAMYCIN B],IC50,B16,2.1 µM
same,IC50,HepG2,8.5 µM
same,IC50,SW1990,11 µM
same,IC50,HeLa,6.4 µM
same,IC50,NCI-H460,> 100 µM
same,IC50,MCF7,12 µM
C[C@@H]1O[C@@H](O[C@H]2CC[C@H](O[C@H]3[C@H](O)C[C@H](c4ccc5c(c4O)C(=O)c4ccc(C[C@@](C)(O)CC(=O)O)c(O)c4C5=O)O[C@@H]3C)O[C@H]2C)CCC1=O [GRINCAMYCIN C],IC50,B16,> 100 µM
same,IC50,HepG2,31 µM
same,IC50,SW1990,31 µM
same,IC50,HeLa,> 100 µM
same,IC50,NCI-H460,> 100 µM
same,IC50,MCF7,11 µM
C[C@@H]1O[C@@H](O[C@H]2CC[C@H](O[C@@](C)(CC(=O)O)Cc3ccc4c(c3O)C(=O)c3ccc([C@H]5C[C@H]6O[C@H]7CC(=O)[C@H](C)O[C@H]7O[C@@H]6[C@@H](C)O5)c(O)c3C4=O)O[C@H]2C)CCC1=O [GRINCAMYCIN D],IC50,B16,9.7 µM
same,IC50,HepG2,9.7 µM
same,IC50,SW1990,22 µM
same,IC50,HeLa,12 µM
same,IC50,NCI-H460,30 µM
same,IC50,MCF7,6.1 µM
C[C@@H]1O[C@@H](O[C@H]2CC[C@H](O[C@H]3[C@H](O)C[C@H](c4ccc5c(c4O)C(=O)c4cc6c(c(O)c4C5=O)C[C@@](C)(O[C@H]4CC[C@H](O[C@H]5CCC(=O)[C@H](C)O5)[C@H](C)O4)CC6=O)O[C@@H]3C)O[C@H]2C)CCC1=O [GRINCAMYCIN E],IC50,B16,5.4 µM
same,IC50,HepG2,11 µM
same,IC50,SW1990,16 µM
same,IC50,HeLa,11 µM
same,IC50,NCI-H460,> 100 µM
same,IC50,MCF7,8.7 µM
C[C@@H]1O[C@@H](O[C@H]2CC[C@H](O[C@@H]3C[C@H](C4=Cc5c(-c6ccc(O)cc6)c(=O)oc6c7c(c(O)c(c56)C4=O)C=C[C@]4(O)C[C@@](C)(O[C@H]5CC[C@H](O[C@H]6CCC(=O)[C@H](C)O6)[C@H](C)O5)CC(=O)[C@]74O)O[C@H](C)[C@H]3O)O[C@H]2C)CCC1=O [GRINCAMYCIN F],IC50,B16,> 100 µM
same,IC50,HepG2,> 100 µM
same,IC50,SW1990,> 100 µM
same,IC50,HeLa,> 100 µM
same,IC50,NCI-H460,> 100 µM
same,IC50,MCF7,> 100 µM
C[C@@H]1O[C@@H](O[C@H]2CC[C@H](O[C@H]3[C@H](O)C[C@H](c4ccc5c(c4O)C(=O)C4=C(C5=O)[C@@]5(O)C(=O)C[C@](C)(O[C@H]6CC[C@H](O[C@H]7CCC(=O)[C@H](C)O7)[C@H](C)O6)C[C@@]5(O)C=C4)O[C@@H]3C)O[C@H]2C)CCC1=O [GRINCAMYCIN],IC50,B16,1.1 µM
same,IC50,HepG2,5.3 µM
same,IC50,SW1990,6.4 µM
same,IC50,HeLa,5.3 µM
same,IC50,NCI-H460,11 µM
same,IC50,MCF7,2.1 µM
